Data from PMC5696082 (Analytical biochemistry, 2017).

Legend:
FAAH = target: T1, FAAH (Homo sapiens, UniProt O00519); test: Specific activity of FAAH towards substrates; type: biochemical
T1 sequence (O00519 1-579): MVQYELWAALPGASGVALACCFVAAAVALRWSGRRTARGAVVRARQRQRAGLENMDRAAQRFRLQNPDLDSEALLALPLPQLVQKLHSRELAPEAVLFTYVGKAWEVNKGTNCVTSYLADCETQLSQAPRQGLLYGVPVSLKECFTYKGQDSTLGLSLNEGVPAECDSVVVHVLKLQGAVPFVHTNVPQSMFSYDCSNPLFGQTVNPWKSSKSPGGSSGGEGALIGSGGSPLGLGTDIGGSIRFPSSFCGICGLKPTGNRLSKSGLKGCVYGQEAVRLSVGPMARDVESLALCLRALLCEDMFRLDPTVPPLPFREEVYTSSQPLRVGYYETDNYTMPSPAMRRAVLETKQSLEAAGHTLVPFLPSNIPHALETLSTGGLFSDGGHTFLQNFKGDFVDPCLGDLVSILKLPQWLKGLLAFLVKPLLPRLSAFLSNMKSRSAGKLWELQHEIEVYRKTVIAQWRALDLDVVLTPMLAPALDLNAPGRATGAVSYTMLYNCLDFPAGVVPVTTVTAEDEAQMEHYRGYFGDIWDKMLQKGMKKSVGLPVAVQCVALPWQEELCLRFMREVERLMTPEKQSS
Outline: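 Enzymes expressed in baculovirus-infected High Five cells: hCE1 CHAPS-solubilised from the 100,000 g pellet, then DEAE-purified; hCE2/hCE3 crude soluble fraction; FAAH crude insoluble fraction. Substrate added to 50 µM final in 100 mM sodium phosphate pH 8.0, 0.1 mg/mL BSA, 1% DMSO. Fluorescence read every 30 s for ≥10 min at 37°C. Rates corrected for estimated purity: hCE1 25%, hCE2 4%, hCE3 3.5% (3% in footnotes), FAAH 6.9%. Triplicates.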

Intestine S9 = test: Substrate hydrolysis by pooled tissue S9, intestine; type: biochemical, human
Outline: (§1)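 Commercial pooled human tissue S9 fraction added to substrate at 50 µM final in 100 mM sodium phosphate, pH 8.0, 0.1 mg/mL BSA. Fluorescence monitored every 30 s for at least 10 min at 37°C. Specific activity given as the mean of triplicates in one experiment, or mean ± standard deviation of 3 independent experiments run in triplicate.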

Kidney S9 = test: Substrate hydrolysis by pooled tissue S9, kidney; type: biochemical, human
Outline: as §1

Liver S9 = test: Substrate hydrolysis by pooled tissue S9, liver; type: biochemical, human
Outline: as §1

With CCCCC(C)CCC(=O)Nc1ccc(OC)nc1C (stereo not shown) [4-MOMMP, N-(6-methoxy-2-methylpyridin-3-yl)-4-methyloctanamide] the “Selectivity of hCE1 over FAAH (turnover)” value (FAAH) was 10 fold, the “Hydrolysis Specific Activity” value (Intestine S9) was <0.05 pmol/min/µg and the “Hydrolysis Specific Activity” value (Kidney S9) was <0.05 pmol/min/µg. For the same compound, the “Hydrolysis Specific Activity” value (Liver S9) was 5.5 ± 0.4 pmol/min/µg.
